How the values were obtained:
[1] = biological target: Beta-lactamase (Escherichia coli K-12) (UniProt P00811); details: 30 uM
[2] = biological target: Beta-lactamase (Escherichia coli K-12) (UniProt P00811); test: Percentage inhibition against beta-Lactamase in the absence of detergent Triton X-100 was determined at a concentration of 25 uM
Summary of the method: (§1)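 AmpC β-lactamase (E. coli-expressed, purified) assayed in 50 mM KPi, pH 7.0, at room temperature. Enzyme and inhibitor preincubated 5 min before substrate addition. Inhibitors were typically diluted from 10 mM DMSO stocks into KPi. Where present, Triton X-100 was at 0.01% final, from a 1% (v/v) stock in 50 mM KPi freshly prepared daily.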

[3] = biological target: Beta-lactamase (Escherichia coli K-12) (UniProt P00811); test: Percentage inhibition of Beta-lactamase at KPi (Potassium Phosphate) stock concentration of 5.9 uM
Summary of the method: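 Compound dissolved directly in 50 mM KPi with no DMSO, stock level set by UV–vis spectra correlated with DMSO-diluted solutions. Tested against AmpC β-lactamase in 50 mM KPi, pH 7.0, room temperature, with 5 min enzyme–inhibitor preincubation. Value reported as percent inhibition.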

[4] = biological target: Beta-lactamase (Escherichia coli K-12) (UniProt P00811); test: Percentage inhibition against beta-Lactamase in the presence of detergent 0.01% Triton X-100 was determined at a concentration of 25 uM
Summary of the method: as §1

[5] = biological target: Beta-lactamase (Escherichia coli K-12) (UniProt P00811); test: Percentage inhibition against beta-Lactamase in the absence of detergent Triton X-100 was determined at a concentration of 0.6 uM
Summary of the method: (§2)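 AmpC β-lactamase (expressed and purified from E. coli) assayed in 50 mM KPi, pH 7.0, at room temperature. Enzyme and inhibitor were preincubated for 5 min before the nitrocefin substrate (200 μM) was added, and hydrolysis was followed kinetically. For the detergent lines, Triton X-100, made fresh daily as a 1% (v/v) stock in 50 mM KPi, was used at a final 0.01%.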

[6] = biological target: Beta-lactamase (Escherichia coli K-12) (UniProt P00811); test: Percentage inhibition against beta-Lactamase in the presence of detergent 0.01% Triton X-100 was determined at a concentration of 0.6 uM
Summary of the method: as §2

[7] = biological target: Beta-lactamase (Escherichia coli K-12) (UniProt P00811); test: Percentage inhibition against beta-Lactamase in the absence of detergent Triton X-100 was determined at a concentration of 20 uM
Summary of the method: as §2

[8] = biological target: Beta-lactamase (Escherichia coli K-12) (UniProt P00811); test: Percentage inhibition against beta-Lactamase in the presence of detergent 0.01% Triton X-100 was determined at a concentration of 20 uM
Summary of the method: as §2

[9] = biological target: T1, Beta-lactamase (Escherichia coli K-12, UniProt P00811); test: Inhibitory activity against Beta-lactamase from DMSO stock was determined
T1 sequence (P00811 whole entry): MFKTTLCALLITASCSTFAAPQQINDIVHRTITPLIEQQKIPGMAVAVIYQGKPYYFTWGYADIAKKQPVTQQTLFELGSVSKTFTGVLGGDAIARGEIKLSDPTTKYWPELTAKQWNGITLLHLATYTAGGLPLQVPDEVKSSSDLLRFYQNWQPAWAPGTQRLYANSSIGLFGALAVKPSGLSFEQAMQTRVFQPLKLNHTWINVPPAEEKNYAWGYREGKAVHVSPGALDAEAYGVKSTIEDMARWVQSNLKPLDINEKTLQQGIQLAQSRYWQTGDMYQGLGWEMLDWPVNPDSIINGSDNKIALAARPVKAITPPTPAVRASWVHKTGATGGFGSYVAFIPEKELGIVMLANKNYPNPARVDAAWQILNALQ

[10] = biological target: T1, Beta-lactamase; test: Inhibitory activity against Amp C beta-Lactamase
[11] = biological target: Beta-lactamase (Escherichia coli K-12) (UniProt P00811); test: Percentage inhibition against beta-Lactamase in the absence of detergent Triton X-100 was determined at a concentration of 5 uM
Summary of the method: as §1

[12] = biological target: Beta-lactamase (Escherichia coli K-12) (UniProt P00811); test: Percentage inhibition against beta-Lactamase in the presence of detergent 0.01% Triton X-100 was determined at a concentration of 5 uM
Summary of the method: as §1

Beta-lactamase (Escherichia coli K-12), sequence (P00811 whole entry): as above

Work on `O=S(=O)(O)c1cc(O)c(/N=N/c2ccc3ccccc3c2O)c2ccccc12` yielded an inhibition [1] of 68%.

For `O=c1c(O)c(-c2ccc(O)c(O)c2)oc2cc(O)cc(O)c12`, the inhibition [2] was 68%, the inhibition [3] was 43% and the inhibition [4] was 25%.

`OB(O)c1cc2ccccc2s1` gave an inhibition [5] of 87% and an inhibition [6] of 86%.

With `Oc1ccc(/N=N/c2ccc(Br)cc2)cc1` the inhibition [7] was 91% and the inhibition [8] was 10%.

`COC(=O)C1=C(C)NC(C)=C(C(=O)OCCN(C)Cc2ccccc2)C1c1cccc([N+](=O)[O-])c1` (configuration not stated) [NICARDIPINE] showed an IC50 [9] of 20 µM and an IC50 [10] of 20 µM.

`CC(=O)c1c(O)c(C)c(O)c(Cc2c(O)c3c(c(C(=O)/C=C/c4ccccc4)c2O)OC(C)(C)C=C3)c1O` [ROTTLERIN] was tested, and the inhibition [11] was 90%, the inhibition [12] was 5% and the IC50 [10] was 1.2 µM.

`O=C1NCc2c1c1c3ccccc3[nH]c1c1[nH]c3ccccc3c21` [STAUROSPORINONE] showed an inhibition [7] of 80%, an inhibition [8] of 17% and an IC50 [10] of 8 µM.

For `Clc1ccc(CSC(Cn2ccnc2)c2ccc(Cl)cc2Cl)cc1` (configuration not stated) [SULCONAZOLE], the IC50 [10] was 14 µM.
